Source: ChEMBL document CHEMBL1123037, “Anticonvulsant activity of some 4-aminobenzanilides” (J Med Chem, 1985)

How the values were obtained:
Mus musculus [1] = species: Mus musculus; assay: Effective dose evaluated against maximal electric seizures (MES) or convulsions in mice; activity value ranges from 12.50-31.75; assay type: functional
Mus musculus [2] = assay: Toxicity tested by rotarod test for neurologic deficit at interval of 4 hr when administered intraperitoneally; LD50 < 600 mg/kg; assay type: organism-based; design: dose 600 mg/kg, route intraperitoneal; settings: in vivo, ip
Mus musculus [3] = assay: Toxicity tested by rotarod test for neurologic deficit at interval of 30 min when 100 mg/kg was administered intraperitoneally; shows activity; assay type: organism-based; design: dose 100 mg/kg, route intraperitoneal; settings: in vivo, ip, 0.5 h
How it was run: (§1)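 Male Carworth Farms number-one mice dosed ip with compound in 30% polyethylene glycol 400. Each mouse was placed on a 1-in.-diameter knurled plastic rod rotating at 6 rpm. Neurologic toxicity was scored as failure to stay on the rod for 1 min. Screening doses were 30, 100, 300 and sometimes 600 mg/kg, tested at 30 min and 4 h. TD50 was read by the graphical method.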

[4] = Toxic dose was determined by the rotarod test in mice; activity value ranges from 88.85-119.90; assay type: toxicity, organism-based; settings: mouse, in vivo
[5] = Protective index as the ratio of TD50 value against MES to that of ED50 value against MES.; assay type: ADME; settings: read-out: PI
How it was run: (§2)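 Protective index = rotorod TD50 divided by ED50 (MES or scMet), both from ip dosing in male Carworth Farms number-one mice, medians obtained graphically.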

Mus musculus [6] = assay: Effective dose was evaluated for its anticonvulsant activity against subcutaneous induced metrazole convulsions in mice; activity value ranges from 122.64-177.02; assay type: functional; settings: sc
Mus musculus [7] = species: Mus musculus; assay: Effective dose evaluated against maximal electric seizures (MES) or convulsions in mice; activity value ranges from 246.97-337.89; assay type: functional
Mus musculus [8] = species: Mus musculus; assay: Effective dose evaluated against maximal electric seizures (MES) or convulsions in mice; activity value ranges from 38.02-50.30; assay type: functional
Mus musculus [9] = assay: Toxicity tested by rotarod test for neurologic deficit at interval of 4 hr when 600 mg/kg was administered intraperitoneally; shows activity; assay type: organism-based; design: dose 600 mg/kg, route intraperitoneal; settings: in vivo, ip; how it was run: as §1
[10] = Toxic dose was determined by the rotarod test in mice; activity value ranges from 156.61-251.07; assay type: toxicity, organism-based; settings: mouse, in vivo
[11] = Protective index as the ratio of TD50 value against scMET to that of ED50 value against scMET.; assay type: ADME; settings: read-out: PI; how it was run: as §2
Mus musculus [12] = assay: Toxicity tested by rotarod test for neurologic deficit at interval of 30 min when 30 mg/kg was administered intraperitoneally; shows activity; assay type: organism-based; design: dose 30 mg/kg, route intraperitoneal; settings: in vivo, ip, 0.5 h; how it was run: as §1
Mus musculus [13] = assay: Toxicity tested by rotarod test for neurologic deficit at interval of 30 min when 300 mg/kg was administered intraperitoneally; shows activity; assay type: organism-based; design: dose 300 mg/kg, route intraperitoneal; settings: in vivo, ip, 0.5 h; how it was run: as §1
Mus musculus [14] = species: Mus musculus; assay: Effective dose evaluated against maximal electric seizures (MES) or convulsions in mice; activity value ranges from 56.16-105.53; assay type: functional
Mus musculus [15] = assay: Toxicity tested by rotarod test for neurologic deficit at interval of 30 min when 600 mg/kg was administered intraperitoneally; shows activity; assay type: organism-based; design: dose 600 mg/kg, route intraperitoneal; settings: in vivo, ip, 0.5 h; how it was run: as §1
Mus musculus [16] = assay: Toxicity tested by rotarod test for neurologic deficit at interval of 4 hr when 600 mg/kg was administered intraperitoneally; no activity; assay type: organism-based; design: dose 600 mg/kg, route intraperitoneal; settings: in vivo, ip; how it was run: as §1
[17] = Toxic dose was determined by the rotarod test in mice; activity value ranges from 556.77-815.69; assay type: toxicity, organism-based; settings: mouse, in vivo
Mus musculus [18] = species: Mus musculus; assay: Effective dose evaluated against maximal electric seizures (MES) or convulsions in mice; activity value ranges from 39.77-53.41; assay type: functional
[19] = Toxic dose was determined by the rotarod test in mice; activity value ranges from 130.89-161.13; assay type: toxicity, organism-based; settings: mouse, in vivo
Mus musculus [20] = species: Mus musculus; assay: Effective dose evaluated against maximal electric seizures (MES) or convulsions in mice; activity value ranges from 14.70-19.13; assay type: functional
[21] = Toxic dose was determined by the rotarod test in mice; activity value ranges from 40.62-57.10; assay type: toxicity, organism-based; settings: mouse, in vivo
Mus musculus [22] = assay: Toxicity tested by rotarod test for neurologic deficit at interval of 4 hr when 100 mg/kg was administered intraperitoneally; shows activity; assay type: organism-based; design: dose 100 mg/kg, route intraperitoneal; settings: in vivo, ip; how it was run: as §1
[23] = Toxic dose was determined by the rotarod test in mice; activity value ranges from 98.01-127.65; assay type: toxicity, organism-based; settings: mouse, in vivo
Mus musculus [24] = assay: Toxicity tested by rotarod test for neurologic deficit at interval of 4 hr when 300 mg/kg was administered intraperitoneally; shows activity; assay type: organism-based; design: dose 300 mg/kg, route intraperitoneal; settings: in vivo, ip; how it was run: as §1
Mus musculus [25] = assay: Anticonvulsant activity of 300 mg/kg after 30 min. of intraperitoneal administration in mice against maximum electroshock seizures (MES); compound shows activity; assay type: functional, organism-based; design: dose 300 mg/kg
Mus musculus [26] = assay: Anticonvulsant activity of 600 mg/kg of compound against subcutaneous induced metrazole convulsions at interval of 30 min administered intraperitoneally in mice; compound shows activity; assay type: functional, organism-based; design: dose 600 mg/kg
Mus musculus [27] = assay: Anticonvulsant activity of 600 mg/kg after 4 hr of intraperitoneal administration in mice against maximum electroshock seizures (MES); compound shows activity; assay type: functional, organism-based; design: dose 600 mg/kg
Mus musculus [28] = assay: Anticonvulsant activity of 600 mg/kg of compound against subcutaneous induced metrazole convulsions at interval of 4 hr administered intraperitoneally in mice; compound does not show activity; assay type: functional, organism-based; design: dose 600 mg/kg
Mus musculus [29] = assay: Effective dose was evaluated for its anticonvulsant activity against subcutaneous induced metrazole convulsions in mice; activity value ranges from 38.83-46.00; assay type: functional; settings: sc
[30] = Toxic dose was determined by the rotarod test in mice activity value ranges from 153.02-189.96; assay type: toxicity, organism-based; settings: mouse, in vivo
Mus musculus [31] = assay: Toxicity tested by rotarod test for neurologic deficit at interval of 30 min when 600 mg/kg was administered intraperitoneally; no activity; assay type: organism-based; design: dose 600 mg/kg, route intraperitoneal; settings: in vivo, ip, 0.5 h; how it was run: as §1
Mus musculus [32] = species: Mus musculus; assay: Effective dose evaluated against maximal electric seizures (MES) or convulsions in mice; activity value ranges from 2.18-3.07; assay type: functional
Mus musculus [33] = species: Mus musculus; assay: Effective dose evaluated against maximal electric seizures (MES) or convulsions in mice;activity value ranges from 66.58-109.74; assay type: functional
[34] = Toxic dose was determined by the rotarod test in mice; assay type: toxicity, organism-based; settings: mouse, in vivo

Cc1cccc(NC(=O)c2ccc(N)cc2)c1C
ED50 (Mus musculus [1]): 25.2 mg/kg | Toxicity (Mus musculus [2]): LD50 < 600 mg/kg | Toxicity (Mus musculus [3]): LD50 < 600 mg/kg | TD50 [4]: 104 mg/kg | selectivity ratio [5]: 4.11

CCCC(CCC)C(=O)O [VALPROIC ACID]
ED50 (Mus musculus [6]): 149 mg/kg | ED50 (Mus musculus [7]): 272 mg/kg

Cc1ccc(NC(=O)c2ccc(N)cc2)cc1C
ED50 (Mus musculus [8]): 42.3 mg/kg | Toxicity (Mus musculus [3]): Activity | Toxicity (Mus musculus [9]): Activity | TD50 [10]: 194 mg/kg | selectivity ratio [5]: 4.59 | selectivity ratio [11]: 2.4

Cc1ccccc1NC(=O)c1ccc(N)cc1
Toxicity (Mus musculus [12]): Activity | Toxicity (Mus musculus [13]): Activity

Cc1ccc(NC(=O)c2ccc(N)cc2)cc1
Toxicity (Mus musculus [3]): Activity | Toxicity (Mus musculus [9]): Activity

CC(C)c1ccccc1NC(=O)c1ccc(N)cc1
ED50 (Mus musculus [14]): 81.5 mg/kg | Toxicity (Mus musculus [15]): No activity | Toxicity (Mus musculus [16]): No activity | TD50 [17]: 709 mg/kg | selectivity ratio [5]: 8.7

Cc1cccc(NC(=O)c2ccc(N)cc2)c1
ED50 (Mus musculus [18]): 47 mg/kg | Toxicity (Mus musculus [13]): Activity | Toxicity (Mus musculus [9]): Activity | TD50 [19]: 143 mg/kg | selectivity ratio [5]: 3.03 | selectivity ratio [11]: 1.62

CCc1cccc(C(C)C)c1NC(=O)c1ccc(N)cc1
ED50 (Mus musculus [20]): 16.7 mg/kg | TD50 [21]: 49.1 mg/kg | Toxicity (Mus musculus [12]): Activity | Toxicity (Mus musculus [22]): Activity | selectivity ratio [5]: 2.95

Nc1ccc(C(=O)Nc2ccccc2)cc1
TD50 [23]: 111 mg/kg | Toxicity (Mus musculus [3]): Activity | Toxicity (Mus musculus [24]): Activity | selectivity ratio [5]: 2.2 | selectivity ratio [11]: 1.88

Cc1ccc(NC(=O)c2ccc(N)cc2)c(C)c1
Activity (Mus musculus [25]): No activity | Activity (Mus musculus [26]): No activity | Activity (Mus musculus [27]): No activity | Activity (Mus musculus [28]): No activity | Toxicity (Mus musculus [15]): No activity | Toxicity (Mus musculus [16]): No activity

CC(NC(=O)c1ccc(N)cc1)c1ccccc1 (centres undefined)
ED50 (Mus musculus [29]): 41.8 mg/kg | TD50 [30]: 171 mg/kg | selectivity ratio [5]: 9.5 | selectivity ratio [11]: 4.1

Cc1ccc(C)c(NC(=O)c2ccc(N)cc2)c1
Toxicity (Mus musculus [31]): No activity | Toxicity (Mus musculus [16]): No activity

Cc1cc(C)cc(NC(=O)c2ccc(N)cc2)c1
Toxicity (Mus musculus [31]): No activity | Toxicity (Mus musculus [16]): No activity

Cc1cccc(C)c1NC(=O)c1ccc(N)cc1 [AMELTOLIDE]
ED50 (Mus musculus [32]): 2.6 mg/kg | Toxicity (Mus musculus [12]): Activity | Toxicity (Mus musculus [22]): Activity

Cc1cccc(C(C)C)c1NC(=O)c1ccc(N)cc1
ED50 (Mus musculus [33]): 86.1 mg/kg | Toxicity (Mus musculus [31]): No activity | TD50 [34]: > 1500 mg/kg | selectivity ratio [5]: > 17.4
